The nature of series [1]: Inhibition of EV71 protease 3C using NMA-IEALFQGPPK(DNP)FR as substrate preincubated for 30 mins followed by substrate addition measured after 2 hrs by FRET analysis. More on the design: species or system Enterovirus A71.
Another series has as its system Enterovirus A71. The series is described as follows: Antiviral activity against EV71 pseudotype virus infected in human Rhabdomyosarcoma cells assessed as reduction in viral replication after 24 hrs by Bright-Glo Luciferase Assay. The conditions noted are these: Enterovirus A. It is filed as functional, organism-based. In outline: (§1)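 EC50 (antiviral) or CC50 (cytotoxicity) values are averaged over three independent experiments, with error given as SEM (n=3).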

Series [2] in a line: Cytotoxicity against human Rhabdomyosarcoma cells after 24 hrs by WST-1 cell proliferation assay. Type of series: cell-based. The method, boiled down: as §1
On the technique in general: Formazan colour is commonly taken as a measure of viable cells.

Series [3] can be described thus: Toxicity in iv dosed mouse measured for 24 hrs. The conditions noted are these: in vivo. It is filed as organism-based. The method, boiled down:
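Acute toxicity study in mice dosed by intravenous injection; the read-out is LD50 in mg/kg.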

A short description of series [4]: Inhibition of EV71 protease 3C using Dabcyl-KTSAVLQSGFRKME-Edans as substrate by fluorescence analysis. More on the design: species or system Enterovirus A71.

Molecules are shown by their SMILES.

Usually IC50 stands for the midpoint of a concentration-inhibition curve. A higher IC50 goes with weaker potency in that assay. As a reminder, the EC50 is the concentration needed to bring the measured effect to its halfway point. What is called CC50 is the concentration that lowers cell viability or growth by half. The low end stands for greater toxicity to the cells, the high end for lower toxicity to the cells. As to `Cc1cc(C(=O)N[C@@H](Cc2ccc(F)cc2)C(=O)N[C@@H](C[C@@H]2CCCNC2=O)[C@H](O)C#N)no1`, the IC50 in series [1] turned out to be 310 nM. For the same molecule, the EC50 in the series on Enterovirus A71 came to 45 nM. This molecule also displayed a CC50 at 24 h in series [2] of more than 100000 nM.

As usually defined, the LD50 is the dose at which mortality reaches 50%. `Cc1cc(C(=O)N[C@@H](Cc2ccc(F)cc2)C(=O)N[C@@H](C[C@@H]2CCCNC2=O)[C@@H](O)C#N)no1` displayed an LD50 at 24 h in series [3] of 96.5 mg/kg. In series [1], this molecule yielded an IC50 of 270 nM. In addition, the EC50 with Enterovirus A71 was 48 nM. The CC50 at 24 h in series [2] was more than 100000 nM.

`CCCNC(=O)C(=O)[C@H](C[C@@H]1CCCNC1=O)NC(=O)[C@H](Cc1ccccc1)NC(=O)/C=C/c1ccccc1`: in series [1], inhibition was half-maximal at 9490 nM (IC50). The EC50 with Enterovirus A71 is 4590 nM. Moreover, in series [2], the CC50 at 24 h was more than 100000 nM.

Turning to `O=C[C@H](C[C@@H]1CCNC1=O)NC(=O)[C@H](Cc1ccccc1)NC(=O)/C=C/c1ccccc1`, the IC50 in series [1] amounted to 3810 nM. Besides, the EC50 with Enterovirus A71 is 3070 nM. The cytotoxic concentration (CC50) at 24 h in series [2] is more than 100000 nM.

Molecule `Cc1cc(C(=O)N[C@@H](Cc2ccc(F)cc2)C(=O)N[C@H](C=O)C[C@@H]2CCCNC2=O)no1` gave a 50% inhibitory concentration (IC50) in series [1] of 100 nM. The EC50 in the series with Enterovirus A71 was determined as 110 nM. The molecule also showed a half-maximal cytotoxic concentration (CC50) at 24 h in series [2] of more than 100000 nM.

The molecule `N#CC(O)[C@H](C[C@@H]1CCCNC1=O)NC(=O)[C@H](Cc1ccccc1)NC(=O)/C=C/c1ccccc1` (some centres undefined) registered an IC50 in series [1] of 1130 nM. The EC50 with Enterovirus A71 amounted to 120 nM. The same molecule showed a half-maximal cytotoxic concentration (CC50) at 24 h in series [2] of more than 100000 nM.

In series [1], `O=C[C@H](C[C@@H]1CCCNC1=O)NC(=O)[C@H](Cc1ccccc1)NC(=O)/C=C/c1ccccc1` came in with an IC50 of 540 nM. In the series on Enterovirus A71, the EC50 came out at 260 nM. In series [2], the CC50 at 24 h was more than 100000 nM.

The molecule `CCCNC(=O)C(O)[C@H](C[C@@H]1CCCNC1=O)NC(=O)[C@H](Cc1ccccc1)NC(=O)/C=C/c1ccccc1` (some centres undefined) gave an IC50 in series [1] of more than 10000 nM. Further, the EC50 in the series with Enterovirus A71 was more than 100000 nM. The half-maximal cytotoxic concentration (CC50) at 24 h in series [2] was more than 100000 nM.

As to `CCOC(=O)/C=C/[C@H](C[C@@H]1CCNC1=O)NC(=O)[C@@H](CC(=O)[C@@H](NC(=O)c1cc(C)on1)C(C)C)Cc1ccc(F)cc1` [RUPINTRIVIR], in series [4], the IC50 came to 2300 nM.

`CC(=O)OC(C#N)[C@H](C[C@@H]1CCCNC1=O)NC(=O)[C@H](Cc1ccccc1)NC(=O)/C=C/c1ccccc1` (some centres undefined) returned an IC50 in series [1] of 1620 nM. Further, in the series on Enterovirus A71, the EC50 came to 100 nM. Further, the CC50 at 24 h in series [2] is more than 100000 nM.

With `N#CC[C@H](C[C@@H]1CCCNC1=O)NC(=O)[C@H](Cc1ccccc1)NC(=O)/C=C/c1ccccc1`, the 50% inhibitory concentration (IC50) in series [1] was more than 10000 nM. Besides, the EC50 in the series with Enterovirus A71 was 28400 nM. Also, in series [2], the half-maximal cytotoxic concentration (CC50) at 24 h was more than 100000 nM.

Molecule `N#C[C@H](C[C@@H]1CCCNC1=O)NC(=O)[C@H](Cc1ccccc1)NC(=O)/C=C/c1ccccc1` came in with an IC50 in series [1] of more than 10000 nM. The 50% effective concentration (EC50) in the series with Enterovirus A71 is more than 100000 nM. For the same molecule, the CC50 at 24 h in series [2] was more than 100000 nM.

On to `Cc1cc(C(=O)N[C@@H](Cc2ccc(F)cc2)C(=O)N[C@@H](C[C@@H]2CCCNC2=O)C(O)C#N)no1` (some centres undefined), for which it took 280 nM to reach half-maximal inhibition in series [1] (IC50). Moreover, the 50% effective concentration (EC50) in the series with Enterovirus A71 turned out to be 56 nM. Moreover, the CC50 at 24 h in series [2] is more than 100000 nM.

The molecule `O=C(/C=C/c1ccccc1)N[C@@H](Cc1ccccc1)C(=O)N[C@H](CO)C[C@@H]1CCCNC1=O` yielded an IC50 in series [1] of more than 10000 nM. In the series with Enterovirus A71, the EC50 was more than 100000 nM. For the same molecule, the CC50 at 24 h in series [2] is more than 100000 nM.

The molecule `N#CC(OC(=S)Oc1ccccc1)[C@H](C[C@@H]1CCCNC1=O)NC(=O)[C@H](Cc1ccccc1)NC(=O)/C=C/c1ccccc1` (some centres undefined) came in with an IC50 in series [1] of 1050 nM. Further, the EC50 in the series with Enterovirus A71 is 150 nM. The molecule further registered a 50% cytotoxic concentration (CC50) at 24 h in series [2] of more than 100000 nM.

Source of the values: ChEMBL document CHEMBL3739383, “Cyanohydrin as an Anchoring Group for Potent and Selective Inhibitors of Enterovirus 71 3C Protease” (J Med Chem, 2015).
